# Results collected from several papers.
# Lines come from different studies, so protocols differ.
# Target: Activated CDC42 kinase 1 (TNK2, Homo sapiens, UniProt Q07912)
Compound,test,conditions,remaining binding
C[C@@H](c1ccc(-n2cnc3c(N)ncnc32)cc1)N1CCc2nn(C)c(Cc3ccccc3)c2C1=O,"binding, competition with immobilised ligand",0.1 µM,82%
CC1CCCN1c1nccc(-c2cnn3ncccc23)n1 (centres unmarked),binding,1 µM,85%
Cc1c(-c2ccccc2)oc2c(C(=O)OCCN3CCCCC3)cccc2c1=O,"cell-free assay, competition with immobilised ligand",10 µM,94%
O=C(NCCCN1CCOCC1)c1ccc(Nc2nccc(-c3cc4ccccc4s3)n2)cc1,"binding, competition with immobilised ligand",1 µM,63%
O=C(NC[C@@H]1[C@H]2CN(C(=O)OCc3cc(C(F)(F)F)cc(C(F)(F)F)c3)C[C@@H]12)c1ccc2[nH]nnc2c1,"cell-free assay, competition with immobilised ligand",1 µM,100%
CN(C)c1nccc(-c2cnc3ncccn23)n1,binding,1 µM,99%
CN([C@@H]1CCc2c(CC(=O)O)c3ccccc3n2C1)S(=O)(=O)c1ccc(F)cc1,"cell-free assay, competition with immobilised ligand",1 µM,100%
FC(F)(F)Oc1cccc(-c2cnc3ccc(-c4ccncc4)nn23)c1,"binding, competition with immobilised ligand",5 µM,79%
N[C@H]1CCN(c2nccc(-c3cnn4ncccc34)n2)C1,binding,1 µM,77%
COc1cnc(Nc2cccc(S(N)(=O)=O)c2)nc1N1CCN(c2ccccc2)C(=O)C1,"binding, competition with immobilised ligand",1 µM,100%
O=C(NS(=O)(=O)c1ccc(NCC2CCOCC2)c([N+](=O)[O-])c1)c1ccc(N2CCN(Cc3ccc(C(F)(F)F)cc3-c3ccc(Cl)cc3)CC2)cc1Oc1cnc2[nH]ccc2c1,"cell-free assay, competition with immobilised ligand",1 µM,100%
O=C(c1ccc(Nc2ncc(Cl)c(-c3ccc(Cl)s3)n2)cc1)N1CCC(N2CCCC2)CC1,"binding, competition with immobilised ligand",1 µM,44%
C=CC(=O)N1CCC(C(=O)NCC(=O)N2CCN(c3nc(-c4cnc(N)nc4C(F)F)nc(N4CCOCC4)n3)CC2)CC1,"binding, competition with immobilised ligand",1 µM,100%
CS(=O)(=O)CCNCc1ccc(-c2ccc3ncnc(Nc4ccc(OCc5cccc(F)c5)c(Cl)c4)c3c2)o1,"cell-free assay, competition with immobilised ligand",10 µM,93%
COc1ccnn2ncc(-c3ccnc(N(C)C)n3)c12,binding,1 µM,100%
C[C@@H]1CN(c2cc(-c3n[nH]c4ccc(OC5(C)CC5)cc34)ncn2)C[C@H](C)O1,"cell-free assay, competition with immobilised ligand",0.1 µM,79%
CCN(CC)Cc1cc(Nc2ccnc3cc(Cl)ccc23)ccc1O,"cell-free assay, competition with immobilised ligand",0.1 µM,89%
Cn1nc(C(F)(F)F)cc1-c1cnc(N2CCc3cc(S(=O)(=O)Nc4c(F)cc(Cl)cc4F)cc(N4CCCC4=O)c32)nc1,"cell-free assay, competition with immobilised ligand",1 µM,100%
CN1CC[C@H](c2c(O)cc(O)c3c(=O)cc(-c4ccccc4Cl)oc23)[C@H](O)C1,"cell-free assay, competition with immobilised ligand",0.1 µM,100%
Cc1cc(C)c(-n2ccn3nc(-c4cccnc4)cc23)cc1NC(=O)c1cc(C#N)cc(S(F)(F)(F)(F)F)c1,"cell-free assay, competition with immobilised ligand",0.1 µM,83.6%
O=C(NCC1CCOCC1)c1n[nH]cc1NC(=O)c1c(F)cccc1F,"binding, competition with immobilised ligand",1 µM,98%
COc1cc2ncnc(Nc3ccc(F)c(Cl)c3)c2cc1OCCCN1CCOCC1,"cell-free assay, competition with immobilised ligand",10 µM,77%
Cc1c(C(=O)O)cc(-c2ccc(C3CCNCC3)cc2)c2ccc(-c3ccc(C(F)(F)F)cc3)cc12,"binding, competition with immobilised ligand",1 µM,100%
